Test results: ChEMBL document CHEMBL1806372, “Cytotoxic ring A-modified steroid analogues derived from Grundmann's ketone” (Eur J Med Chem, 2011)
Active and inactive are the calls of the source. The rule behind the calls is not given here.

Tests used:
MDA-MB-231 = assay: Growth inhibition of human MDA-MB-231 cells assessed as cell growth at 10^-5 M after 48 hrs by sulforhodamine B assay; format: functional; settings: MDA-MB-231, 48 h, read-out: Activity
Procedure, shortened: (§1)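 NCI-60 single high-dose screen run under the NCI protocol. Cells were incubated with compound at 10^-5 M for 48 h. The end point was determined by sulforhodamine B protein staining. Results are reported as percent growth of treated cells relative to untreated control cells.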

UACC-62 = assay: Growth inhibition of human UACC62 cells assessed as cell growth at 10^-5 M after 48 hrs by sulforhodamine B assay; format: functional; settings: UACC-62, 48 h, read-out: Activity
Procedure, shortened: (§2)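 NCI 60-cell panel single-dose screen under the NCI protocol. Cells are exposed to compound at one concentration (10^-5 M) for 48 h. The end point is protein staining with sulforhodamine B. Each line is reported as percent growth of treated cells relative to untreated control cells.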

MOLT-4 = assay: Growth inhibition of human MOLT4 cells assessed as cell growth at 10^-5 M after 48 hrs by sulforhodamine B assay; format: functional; settings: MOLT-4, 48 h, read-out: Activity; procedure, shortened: as §1
Malme-3M = assay: Growth inhibition of human MALME-3M cells assessed as cell growth at 10^-5 M after 48 hrs by sulforhodamine B assay; format: functional; settings: read-out: Activity; procedure, shortened: as §1
MCF7 = assay: Growth inhibition of human MCF7 cells assessed as cell growth at 10^-5 M after 48 hrs by sulforhodamine B assay; format: functional; settings: MCF7, 48 h, read-out: Activity; procedure, shortened: as §1
ACHN = assay: Growth inhibition of human ACHN cells assessed as cell growth at 10^-5 M after 48 hrs by sulforhodamine B assay; format: functional; settings: read-out: Activity
Procedure, shortened: (§3)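 NCI 60-cell panel single high-dose screen: compound applied at 10^-5 M for 48 h, endpoint by sulforhodamine B protein-binding dye. Values reported as growth percent of treated cells relative to untreated control cells.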

UO-31 = assay: Growth inhibition of human UO31 cells assessed as cell growth at 10^-5 M after 48 hrs by sulforhodamine B assay; format: functional; settings: UO-31, 48 h, read-out: Activity; procedure, shortened: as §2
SR = assay: Growth inhibition of human SR cells assessed as cell growth at 10^-5 M after 48 hrs by sulforhodamine B assay; format: functional; settings: read-out: Activity; procedure, shortened: as §2
U-251 = assay: Growth inhibition of human U251 cells assessed as cell growth at 10^-5 M after 48 hrs by sulforhodamine B assay; format: functional; settings: U-251, 48 h, read-out: Activity; procedure, shortened: as §2
HCT-116 = assay: Growth inhibition of human HCT116 cells assessed as cell growth at 10^-5 M after 48 hrs by sulforhodamine B assay; format: functional; settings: HCT-116, 48 h, read-out: Activity; procedure, shortened: as §3
HT-29 = assay: Growth inhibition of human HT-29 cells assessed as cell growth at 10^-5 M after 48 hrs by sulforhodamine B assay; format: functional; settings: HT-29, 48 h, read-out: Activity; procedure, shortened: as §3
HL-60(TB) = assay: Growth inhibition of human HL-60(TB) cells assessed as cell growth at 10^-5 M after 48 hrs by sulforhodamine B assay; format: functional; settings: HL-60, 48 h, read-out: Activity
Procedure, shortened: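 NCI single high-dose screen across the 60-cell panel (leukemia, melanoma, lung, colon, brain, breast, ovary, kidney, prostate), run per NCI protocol. Cells incubated with compound at 10^-5 M for 48 h. Sulforhodamine B protein-binding dye end point. Reported as growth percent of treated vs untreated control cells.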

NCI-H23 = assay: Growth inhibition of human NCI-H23 cells assessed as cell growth at 10^-5 M after 48 hrs by sulforhodamine B assay; format: functional; settings: NCI-H23, 48 h, read-out: Activity; procedure, shortened: as §1
Yarrowia lipolytica = assay: Antifungal activity against Yarrowia lipolytica assessed as zone of inhibition at 5 uL and 28 degC after 36 hrs by disk diffusion method; format: functional
Procedure, shortened: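 Agar disc diffusion with the test compound applied as a 1% (w/v) DMSO solution. Yeasts were grown on AC agar and Aspergillus niger on potato dextrose broth agar, each strain spread evenly. Plates were covered and kept 36 h at 28 °C, and the inhibition zone diameter was read in mm. Clotrimazole served as reference.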

EKVX = assay: Growth inhibition of human EKVX cells assessed as cell growth at 10^-5 M after 48 hrs by sulforhodamine B assay; format: functional; settings: read-out: Activity; procedure, shortened: as §3
RPMI-8226 = assay: Growth inhibition of human RPMI8226 cells assessed as cell growth at 10^-5 M after 48 hrs by sulforhodamine B assay; format: functional; settings: RPMI-8226, 48 h, read-out: Activity; procedure, shortened: as §1
HL-60 = assay: Cytotoxicity against human HL60 cells after 24 hrs by MTT assay; format: functional, cell-based; settings: HL-60, 24 h
Procedure, shortened: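 HL-60 cells kept in RPMI 1640 with 10% FBS, no antibiotics, 37 °C, humidified 5% CO2. Cells (9 × 10^5 cells/mL) exposed to compound in 96-well plates for 24 h at 37 °C. MTT in PBS (5 mg/mL) added for 2 h, then DMSO, shaken 1 h and read photometrically. IC50 determined; cisplatin reference.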

HCT-15 = assay: Growth inhibition of human HCT15 cells assessed as cell growth at 10^-5 M after 48 hrs by sulforhodamine B assay; format: functional; settings: HCT-15, 48 h, read-out: Activity; procedure, shortened: as §3
MDA-MB-435 = assay: Growth inhibition of human MDA-MB-435 cells assessed as cell growth at 10^-5 M after 48 hrs by sulforhodamine B assay; format: functional; settings: MDA-MB-435, 48 h, read-out: Activity; procedure, shortened: as §1
SNB-19 = assay: Growth inhibition of human SNB19 cells assessed as cell growth at 10^-5 M after 48 hrs by sulforhodamine B assay; format: functional; settings: SNB-19, 48 h, read-out: Activity; procedure, shortened: as §2
SF-268 = assay: Growth inhibition of human SF268 cells assessed as cell growth at 10^-5 M after 48 hrs by sulforhodamine B assay; format: functional; settings: SF-268, 48 h, read-out: Activity; procedure, shortened: as §1
LOX IMVI = assay: Growth inhibition of human LOXIMVI cells assessed as cell growth at 10^-5 M after 48 hrs by sulforhodamine B assay; format: functional; settings: read-out: Activity; procedure, shortened: as §3
NCI/ADR-RES = assay: Growth inhibition of human NCI/ADR-RES cells assessed as cell growth at 10^-5 M after 48 hrs by sulforhodamine B assay; format: functional; settings: read-out: Activity; procedure, shortened: as §1
A549 = assay: Growth inhibition of human A549 cells assessed as cell growth at 10^-5 M after 48 hrs by sulforhodamine B assay; format: functional; settings: A549, 48 h, read-out: Activity; procedure, shortened: as §3
PC-3 = assay: Growth inhibition of human PC3 cells assessed as cell growth at 10^-5 M after 48 hrs by sulforhodamine B assay; format: functional; settings: PC-3, 48 h, read-out: Activity; procedure, shortened: as §1
SW-620 = assay: Growth inhibition of human SW620 cells assessed as cell growth at 10^-5 M after 48 hrs by sulforhodamine B assay; format: functional; settings: SW-620, 48 h, read-out: Activity; procedure, shortened: as §2
RXF 393 = assay: Growth inhibition of human RXF393 cells assessed as cell growth at 10^-5 M after 48 hrs by sulforhodamine B assay; format: functional; settings: RXF 393, 48 h, read-out: Activity; procedure, shortened: as §1
Streptococcus entericus = assay: Antibacterial activity against Streptococcus entericus assessed as zone of inhibition at 5 uL and 32 degC after 36 hrs by disk diffusion method; format: functional
Procedure, shortened: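 Disc diffusion on AC agar, each strain spread evenly over the medium; test compounds given as 1% (w/v) DMSO solutions. Plates covered and incubated 36 h at 32 °C, then the diameter of the zone of inhibited growth measured in mm. Tetracycline served as antibacterial reference.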

| Compound | growth at 10 µM (MDA-MB-231) [%] | growth at 10 µM (UACC-62) [%] | growth at 10 µM (MOLT-4) [%] | growth at 10 µM (Malme-3M) [%] | growth at 10 µM (MCF7) [%] | growth at 10 µM (ACHN) [%] | growth at 10 µM (UO-31) [%] | growth at 10 µM (SR) [%] | growth at 10 µM (U-251) [%] | growth at 10 µM (HCT-116) [%] | growth at 10 µM (HT-29) [%] | growth at 10 µM (HL-60(TB)) [%] | growth at 10 µM (NCI-H23) [%] | diameter of the inhibition zone (DIZ) (Yarrowia lipolytica) | growth at 10 µM (EKVX) [%] | growth at 10 µM (RPMI-8226) [%] | IC50 (HL-60) [nM] | growth at 10 µM (HCT-15) [%] | growth at 10 µM (MDA-MB-435) [%] | growth at 10 µM (SNB-19) [%] | further results |
| --- | --- | --- | --- | --- | --- | --- | --- | --- | --- | --- | --- | --- | --- | --- | --- | --- | --- | --- | --- | --- | --- |
| CC(C)CCC[C@@H](C)[C@H]1CC[C@H]2[C@@H]3CCN4C(=O)CCC(=O)N4[C@@H]3CC[C@]12C | 98.2 | 88.1 | 87.2 | 95.6 | 88.5 | 90 | 76.3 | 79.7 | 106 | 95 | 87.9 | 72 | 87 | 15 mm | 83.3 | 56.6 | 30000 | 106 | 97.7 | 162 | growth at 10 µM (SF-268): 74.5%; growth at 10 µM (LOX IMVI): 84.5%; growth at 10 µM (NCI/ADR-RES): 94.6%; growth at 10 µM (A549): 84.1%; growth at 10 µM (PC-3): 70.5%; growth at 10 µM (SW-620): 93.2%; growth at 10 µM (RXF 393): 102%; diameter of the inhibition zone (DIZ) (Streptococcus entericus): 10 mm |
| CC(C)CCC[C@@H](C)[C@H]1CC[C@H]2C3=CCn4c(=O)ccc(=O)n4[C@@H]3CC[C@]12C | -89.2 | -82.4 | -23.6 | -98 | -92.5 | -95.1 | -88.5 | -34.6 | -96.9 | -44.6 | -97.5 | -43.3 | -55.4 | 7 mm | -82.2 | -41.5 | 30 | -63.7 | -57.4 | -100 | growth at 10 µM (SF-268): -92.3%; growth at 10 µM (LOX IMVI): -89.5%; growth at 10 µM (NCI/ADR-RES): -28.8%; growth at 10 µM (A549): -79.3%; growth at 10 µM (PC-3): -85.5%; growth at 10 µM (SW-620): -91.6%; growth at 10 µM (RXF 393): -76%; diameter of the inhibition zone (DIZ) (Streptococcus entericus): 7 mm |
| CC(C)CCC[C@@H](C)[C@H]1CC[C@H]2C3=CC[C@@H]4C(=O)C=CC(=O)[C@@H]4[C@@H]3CC[C@]12C | 28.6 | -63.2 | 10.4 | 17.5 | 8.65 | 4.54 | -67.9 | 13.2 | 11.5 | 3.29 | 7.56 | -5.46 | 8.4 | inactive | -10 | 8.72 | 700 | 11.3 | -16.4 | 7.34 | growth at 10 µM (SF-268): -61.2%; growth at 10 µM (LOX IMVI): -43.4%; growth at 10 µM (NCI/ADR-RES): 7.87%; growth at 10 µM (A549): 8.75%; growth at 10 µM (PC-3): 9.01%; growth at 10 µM (SW-620): 20.4%; growth at 10 µM (RXF 393): -66.6%; diameter of the inhibition zone (DIZ) (Streptococcus entericus): inactive |
